# Assays:
# [1] = test system: HEK-AT1AR cells; assay: Resensitization of ATII-induced Ca2+ signaling; format: cell-based, human; conditions: SM-19712 10 μM, 20 min and 2 h recovery
# Outline: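 HEK-AT1AR cells were exposed to ATII (100 nM) or vehicle for 1 h at 37°C, washed, and allowed to recover in agonist-free medium at 37°C. They were then rechallenged with ATII (100 nM) while [Ca2+]i was measured. The [Ca2+]i change is expressed as % of the vehicle-pretreated response. Inhibitor (10 μM) or DMSO was preincubated 20–60 min and kept in buffers throughout. Mean ± SE, n ≥ 3.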
# [2] = test system: HEK cells; assay: BK-induced Ca2+ signaling, desensitization and resensitization; format: cell-based, human; conditions: SM-19712 10 μM
# Outline: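 HEK cells with native B2R were loaded with Fura-2AM and [Ca2+]i read at 37°C, on coverslips or in suspension. Cells were preincubated with BK 100 nM or vehicle (10 min, 37°C), washed, recovered 0–120 min, then rechallenged with BK 100 nM. SM-19712 10 μM, bafilomycin A1 0.15 or 1 μM, or DMSO was preincubated 20–60 min and kept in buffers throughout.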
smiles,measurement,setting,value
Cc1nn(-c2ccccc2)c(NC(=O)NS(=O)(=O)c2ccc(Cl)cc2)c1C#N.[Na] [SM-19712],Effect on resensitization of ATII-induced Ca2+ signaling,[1],did not affect resensitization at either time
same,Effect on response to a single BK challenge ([Ca2+]i),"[2]; BK 100 nM, thiorphan 1 μM, phosphoramidon 1 μM",did not affect responses to a single BK challenge
same,Effect on desensitization of BK-induced Ca2+ signaling,[2]; bafilomycin A1 0.15 or 1 μM,had no effect
same,Effect on resensitization of BK-induced Ca2+ signaling,"[2]; bafilomycin A1 0.15 or 1 μM, 0–120 min recovery",had no effect
